As usually defined, the inhibition is the drop in the measured response relative to a control, in per cent.

Out of some 330,000 compounds screened, about 2,400 (0.73%) were called active. This is one part of a sample in which actives are shown more often than they occur. How the source made its calls: active means inhibition of at least 40% at 20 µM; inactive means the rest.

Drawing on PubChem BioAssay AID489030 (Sanford-Burnham Center for Chemical Genomics, 2010), this text covers inhibition for 75 compounds.

Chain of Apoptotic protease-activating factor 1 (Homo sapiens) (O14727 whole entry, looked up): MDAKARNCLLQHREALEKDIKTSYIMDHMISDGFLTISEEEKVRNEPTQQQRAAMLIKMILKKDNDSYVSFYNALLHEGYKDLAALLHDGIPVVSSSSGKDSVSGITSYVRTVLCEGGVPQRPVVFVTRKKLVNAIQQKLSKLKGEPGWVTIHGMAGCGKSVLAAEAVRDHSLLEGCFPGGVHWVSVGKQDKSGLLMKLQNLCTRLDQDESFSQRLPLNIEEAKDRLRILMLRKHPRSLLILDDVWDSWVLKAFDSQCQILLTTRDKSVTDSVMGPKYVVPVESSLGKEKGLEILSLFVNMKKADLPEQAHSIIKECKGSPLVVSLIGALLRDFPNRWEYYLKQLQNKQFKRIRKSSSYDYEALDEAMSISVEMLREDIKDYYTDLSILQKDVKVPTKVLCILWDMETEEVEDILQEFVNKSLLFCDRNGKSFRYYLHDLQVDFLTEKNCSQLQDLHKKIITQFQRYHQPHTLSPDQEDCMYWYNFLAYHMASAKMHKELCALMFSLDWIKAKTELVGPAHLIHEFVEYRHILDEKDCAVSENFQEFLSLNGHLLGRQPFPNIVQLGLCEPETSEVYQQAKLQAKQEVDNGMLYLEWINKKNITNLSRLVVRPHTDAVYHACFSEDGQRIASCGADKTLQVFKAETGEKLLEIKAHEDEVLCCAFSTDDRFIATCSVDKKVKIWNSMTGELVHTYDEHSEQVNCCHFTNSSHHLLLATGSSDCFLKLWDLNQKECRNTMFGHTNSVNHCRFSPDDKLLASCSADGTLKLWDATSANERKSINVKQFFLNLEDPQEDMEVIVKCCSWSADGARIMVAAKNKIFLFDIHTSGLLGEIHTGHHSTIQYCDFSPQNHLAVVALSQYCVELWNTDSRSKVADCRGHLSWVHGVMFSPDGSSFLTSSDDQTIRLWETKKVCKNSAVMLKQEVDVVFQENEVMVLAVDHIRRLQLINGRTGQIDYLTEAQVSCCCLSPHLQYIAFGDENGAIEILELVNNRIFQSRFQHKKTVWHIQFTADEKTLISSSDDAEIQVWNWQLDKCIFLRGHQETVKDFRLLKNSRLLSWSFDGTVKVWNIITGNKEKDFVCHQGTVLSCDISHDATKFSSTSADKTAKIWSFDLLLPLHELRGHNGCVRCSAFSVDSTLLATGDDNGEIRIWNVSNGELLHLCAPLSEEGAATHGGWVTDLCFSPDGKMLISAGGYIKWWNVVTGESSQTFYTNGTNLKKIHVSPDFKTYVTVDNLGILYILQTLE

This assay has as its target Apoptotic protease-activating factor 1 (Homo sapiens) (UniProt O14727). The experiment in a line: blockers of Apaf-1-driven caspase-3 activation – biochemical, DEVD-Rh110 fluorescence, uHTS, primary screen (AID 489030).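 Further: plate controls were DMSO wells for no effect and DEVD-CHO caspase inhibitor wells for full effect.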 Conditions: reconstituted apoptosome caspase-3 activity, at 20 µM, stronger effect = higher value. The essentials: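 Material: reconstituted apoptosome with Apaf-1, cytochrome c, caspase-9, procaspase-3, dATP / Buffer or medium: pH 7.5 Hepes buffer with CHAPS, BSA, DTT / Also added: cytochrome c with DEVD-Rh110 / Schedule: compound with Apaf-1, dATP, procaspase-3 30 min, then 50 min reaction, room temperature / Technique: rhodamine 110 fluorescence at Ex 480/Em 540 nm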
For `COc1cccc2sc3cc(NCC[C@@H]4CCCN4C)ccc3c(=O)c12`, the inhibition was 39.7% (inactive).

In the case of `Cc1cc(=O)cc(C)[nH]1`, the inhibition is -15% (inactive). Then `O=C(COC(=O)C1(c2ccc(F)cc2)CCCC1)N1CCNC1=O`, with -3.12% (inactive); and `Cc1cc(C)n(-c2nc(SCC(=O)N3CCCC3)c3c4c(sc3n2)CCCC4)n1`, with 43.6% (active); and `CCOC(=O)c1sc(C)c2c1NC(C)(c1cccc3ccccc13)NC2=O` (stereo not given), with 28% (inactive). Turning to `CC(=O)Nc1ccc(OCCC[n+]2cccc(C(=O)[O-])c2)cc1`, the inhibition is 0.989% (inactive).

`CCCCn1c(N)c(N(CC(C)C)C(=O)c2cccc(S(=O)(=O)N3CCN(C(C)=O)CC3)c2)c(=O)[nH]c1=O`: the inhibition is 6.93% (inactive). Regarding `CCOc1ccc(N2CC(C(=O)N/N=C/c3sccc3C)CC2=O)cc1` (stereo not given), the inhibition is -13.2% (inactive). As to `CCCN1CCn2c3c(c4cc(Br)ccc42)CCCC31` (stereo not given), the inhibition was 12.8% (inactive). As to `CCOC(=O)N1CCC(NC(=O)Cc2cn(C)c3ccccc23)CC1`, the inhibition was 3.3% (inactive). Regarding `O=C(Nc1cccnc1Cl)c1cc(-c2cccc(Cl)c2)on1`, the inhibition was 3.02% (inactive). With `O=C(NC1CCCCC1)c1ccc(-c2ccc(Cl)cc2)o1`, the inhibition is 15% (inactive). For `COc1ccccc1CN1CCNC(=O)C1CC(=O)N(C)CC1CCOCC1` (stereo not given), the inhibition was 4.54% (inactive).

`COc1ccc(NC(=O)CCNS(=O)(=O)c2ccc3c(c2)c(=O)n(C)c(=O)n3C)cc1OC`: the inhibition is -6.12% (inactive). `Clc1ccccc1CSc1nnc(-c2ccco2)c(-c2ccco2)n1`: the inhibition is 49.9% (active). Take `CN1CCN(CCCNC(=O)c2ccc(/C=C3\Oc4ccccc4N(Cc4ccc(Cl)cc4)C3=O)cc2)CC1`: the inhibition was 56.6% (active).

Regarding `CCOC(=O)c1ccc(NC(=O)Cn2cnc3cc(C)c(C)cc32)cc1`, the inhibition is -0.083% (inactive).

For `COc1ccc(Cn2cccc(NC(=O)Nc3ccc(C#N)cc3)c2=O)cc1`, the inhibition was -0.047% (inactive). Take `COC(=O)CN1C(C)=Nc2ccc(Br)cc2C1c1ccccc1` (stereo not given): the inhibition was 4.57% (inactive). `O=C(NCc1ccccc1Cl)C1CCN(c2ncnc3c2nc2n3CCCCC2)CC1`: the inhibition is -6.54% (inactive). For `CCOc1ccc(Br)cc1S(=O)(=O)Nc1ccc(S(=O)(=O)Nc2cc(C)on2)cc1`, the inhibition is 9.47% (inactive). For the compound `COc1ccc(-c2cc(C(=O)N/N=C/c3cccnc3)c3ccccc3n2)c(OC)c1`, the inhibition is 4.65% (inactive). For `COc1ccc(NS(=O)(=O)c2ccc3oc(SCC(N)=O)nc3c2)cc1`, the inhibition was 4.33% (inactive).

For the compound `Cc1ccc(NC2=NC(c3ccccc3)n3c(nc(C)cc3=O)N2)cc1` (stereo not given), the inhibition is 5.19% (inactive). Consider `CCNC(=O)COC(=O)CCNC(=O)c1cccc(C)c1`, for which the inhibition is -4.69% (inactive). For the compound `CC1(C)CC(=O)C2=C(C1)NCN(CCCN1CCOCC1)C2`, the inhibition was 4.48% (inactive). Turning to `COC(=O)C[n+]1cccc2ccccc21`, the inhibition was -1.6% (inactive). With `O=C(CN1CCCCCC1)Nc1c(Cl)cc(Cl)cc1Cl`, the inhibition is -0.605% (inactive). With `CC1=C(C(=O)OCc2ccccc2)C(c2ccc(C(F)(F)F)cc2)NC(=O)N1CCCCCC(=O)O` (stereo not given), the inhibition was 19.6% (inactive). Turning to `Cc1ccc(S(=O)(=O)C(C#N)c2nc3ccccc3nc2N2CCCC2)cc1C` (stereo not given), the inhibition is 60% (active). Regarding `C#CCOCCOCCOCCNc1nc(N2CCN(C(=O)Cn3cc(CCCCN)nn3)CC2)nc(N2CCN(C(=O)[C@H](CCCCN)n3cc(CCC(=O)O)nn3)CC2)n1`, the inhibition is 2.29% (inactive).

Regarding `C#CCOCCOCCOCCNc1nc(N2CCN(C(=O)[C@H](CCC(=O)O)n3cc(C(N)CO)nn3)CC2)nc(N2CCN(C(=O)[C@H](CCCCN)n3cc(C(N)[C@H](C)CC)nn3)CC2)n1` (stereo not given in full), the inhibition was 20.3% (inactive). Turning to `COC(=O)[C@@H]1C[C@@]2(O)[C@H](O)[C@H](O)[C@H](O)C[C@H]2N1Cc1ccc(C(C)(C)C)cc1`, the inhibition was 10.6% (inactive). As to `C=CCC[C@H](Cc1ccc(F)cc1)C(=O)OC[C@@H](NC(=O)[C@@H](CC=C)CC(=O)N[C@H](CO)Cc1ccccc1)C(C)(C)C`, the inhibition was 40.6% (active). Consider `COC(=O)c1ccccc1NC(=O)CN(Cc1ccc(Cl)cc1)S(C)(=O)=O`, for which the inhibition was -4.4% (inactive). Regarding `O=C1CSc2ccc(C(=O)NCc3ccccn3)cc2N1`, the inhibition is -4.15% (inactive). Then `CCOCCCNS(=O)(=O)Cc1ccccc1`, with 5.85% (inactive); and `CCC(CC)c1nnc(NC(=O)C2=COCCO2)s1`, with 3.27% (inactive); and `COCCNC(=O)c1ccccc1-c1nc(-c2ccccc2Cl)no1`, with 6.12% (inactive). Consider `Cc1nn2cc(-c3ccc(Cl)cc3)cnc2c1Br`, for which the inhibition was -6.41% (inactive). Then `COc1ccc(CNC(=O)c2ccc(NS(=O)(=O)c3ccc4[nH]c(=O)[nH]c4c3)cc2)cc1OC`, with 8.25% (inactive); and `CC(NC(=O)c1ccccc1SCC(=O)N1CCCC1)c1ccccc1` (stereo not given), with 41.6% (active). `CCCN=C1N(C)C[C@@H]2[C@@H]3C(=O)N(Cc4ccccc4)C(=O)[C@@H]3[C@](C)(C(=O)OC)N12`: the inhibition was 11.4% (inactive). As for `O=C1c2ccccc2-c2ncnc3c(N4CCOCC4)cc(N4CCOCC4)c1c23`, the inhibition was 11.8% (inactive). As to `Cc1ccc(C)c2c1cc(C)c1nnc(SCC(=O)Nc3cccc(C(=O)O)c3)n12`, the inhibition was -9.82% (inactive). In the case of `C=CC[C@@H](CC(=O)N[C@H](CO)Cc1ccccc1)C(=O)N[C@H](C)COC(=O)[C@@H](CC=C)Cc1ccc(F)cc1`, the inhibition was 23% (inactive).

As to `CCCc1c(C)nc2c(Br)cccc2c1Cl`, the inhibition was -2.72% (inactive).

`COC(=O)c1ccc(COC(=O)C2CCN(S(=O)(=O)c3c(Cl)cccc3Cl)CC2)o1`: the inhibition is 0.83% (inactive). On to `CN1CCN(c2ccccc2NC(=O)COc2ccc(C3CCCCC3)cc2)CC1`, for which the inhibition is 43.6% (active). Then `CCCCn1c(N)c(N(CCC(C)C)C(=O)c2ccc([N+](=O)[O-])o2)c(=O)[nH]c1=O`, with 5.92% (inactive). For the compound `C(=N/Nc1cc(N2CCOCC2)nc(N2CCOCC2)n1)/c1ccccc1`, the inhibition is 76.5% (active).

Regarding `CC1(C)CC(=O)C=C(c2ccc3ncccc3c2)C1`, the inhibition is -1.2% (inactive). On to `CC(C)c1ccc2oc(=O)cc(CN3CCN(Cc4ccccc4)CC3)c2c1`, for which the inhibition is 19.2% (inactive). As for `COc1ccc(/C=C2/C(=O)N(c3ccccc3)N=C2C)c(OC)c1`, the inhibition is 80.1% (active). Take `CCOC(=O)COn1c(=O)c(-c2ccc(OCC)cc2)[n+]([O-])c2ccccc21`: the inhibition is 9.6% (inactive). As to `N=c1ccn(CC(=O)NC(N)=O)c2ccccc12`, the inhibition was -8.89% (inactive). Regarding `O=C(Nc1ccccc1Cl)NC1(C(=O)N2CCOCC2)CCCCC1`, the inhibition is -1.88% (inactive). On to `C=CCn1c(N)c(C(=O)OCC(C)C)c2nc3ccccc3nc21`, for which the inhibition was 54.1% (active). The value for `CC(C)(C)CN1C(=O)C(=O)NC[C@H]1Cc1cccc2ccccc12` was -2.41% (inactive). For `COc1ccc(S(=O)(=O)N(C)C[C@@H]2Oc3ccc(NS(=O)(=O)c4cn(C)cn4)cc3C(=O)N([C@@H](C)CO)C[C@@H]2C)cc1`, the inhibition is 5.38% (inactive).

Regarding `COc1cc(OC)cc(C(=O)OCC(=O)Nc2sccc2C(N)=O)c1`, the inhibition was -0.564% (inactive). The value for `CN1CCN(/N=C2/C(=O)Nc3ccc([N+](=O)[O-])cc32)CC1` was -6.13% (inactive); that for `COc1ccc(/C=N/Nc2cc(N3CCOCC3)nc(C)n2)c(OC)c1` was 0.02% (inactive); that for `CN(C)c1ccnc(Oc2ccc(F)cc2)c1C#N` was -5.43% (inactive). In the case of `Cc1ccc(N=C2NC(=O)/C(=C/C=C/c3ccco3)S2)cc1C`, the inhibition was 61.8% (active). In the case of `CCN(CC)S(=O)(=O)c1cc([N+](=O)[O-])ccc1NNC(=O)Nc1ccccc1`, the inhibition is 7.25% (inactive). As for `O=C(NCCCN1CCOCC1)c1ccccc1NS(=O)(=O)c1ccc(F)cc1`, the inhibition was -4.73% (inactive). For `CCCCN(CC)CCNC(=O)c1[nH]c(C)c(C(C)=O)c1C`, the inhibition was 2.1% (inactive). Turning to `Cc1ccsc1/C=N/NC(=O)Cc1cc(=O)[nH][nH]1`, the inhibition is 58.3% (active). Take `O=S(=O)(Nc1ccc(O)c2ccccc12)c1ccc(OC(F)(F)F)cc1`: the inhibition is 60.9% (active). With `COc1ccccc1CNC(=O)[C@@H]1CCCN1C(=O)[C@@H]1Cc2ccccc2CN1C(=O)OC(C)(C)C`, the inhibition is 11% (inactive).

As to `CCC(=O)Nc1c(S(=O)(=O)c2ccccc2)c2nc3ccccc3nc2n1Cc1ccccc1`, the inhibition is 49.2% (active).

For the compound `CCCCN(CCCC)CCC(O)c1cc2c(Cl)cc(Cl)cc2c2cc(C(F)(F)F)ccc12` (stereo not given), the inhibition was 48.9% (active). As to `C/C(=N\NC(=O)CNc1cccc2ccccc12)c1ccc(Br)s1`, the inhibition is 90.2% (active).

In the case of `Nc1nc(NCC(=O)O)nc(N2CCCCCC2)c1[N+](=O)[O-]`, the inhibition was -0.54% (inactive).
